Consider 19 molecules from ChEMBL document CHEMBL4732136, “Synthesis, Tumor Specificity, and Photosensitizing Efficacy of Erlotinib-Conjugated Chlorins and Bacteriochlorins: Identification of a Highly Effective Candidate for Photodynamic Therapy of Cancer” (J Med Chem, 2021).

As a reminder, the IC50 is the concentration that inhibits the measured activity by half.

Data set [1] in a line: Drug uptake in human CFSE-stained HN-121 cells assessed as increase in drug retention at 1.6 uM in medium with 10% FBS followed by 48 hrs chase period by inverted fluorescence microscopic analysis. In kind it is ADME, cell-based. Conditions: hn-121, 48 h; call rule not given here.
Data set [2] is described as follows: Drug uptake in human FaDu clone 49 cells assessed as increase in drug retention at 1.6 uM in RPMI medium with 10% FBS followed by 48 hrs chase period by inverted fluorescence microscopic analysis.
Data set [3] relates to FaDu. Put plainly: Photosensitizing activity in human FaDu cells assessed as reduction in cell viability pretreated with compound for 24 hrs followed by light irradiation at 1 J/cm2 and measured after 48 hrs by MTT assay. In kind it is functional, cell-based. Conditions: light or radiation study. In a few lines: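 Cells seeded at 0.01–0.05 x 10⁶ cells/ml; PS added 24 h after plating, top dose 1600 nM with 2-fold serial dilutions. Plates given 0 or 1 J/cm² light. MTT added 48 h later, formazan dissolved in DMSO, absorbance at 570 nm; IC50 from curve fitting.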

Data set [4] deals with UMUC3. In words: Photosensitizing activity in human UMUC3 cells assessed as reduction in cell viability pretreated with compound for 24 hrs followed by light irradiation at 1 J/cm2 and measured after 48 hrs by MTT assay. In kind it is functional, cell-based. Conditions: UMUC3, light or radiation study. The method, boiled down:
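Cells plated 0.01x10⁶ to 0.05x10⁶ cells/ml and allowed to adhere 24 h before photosensitizer was added, top dose 1600 nM with 2-fold serial dilutions. Plates received no light (0 J/cm²) or 1 J/cm² at 565 mW, 15 cm spot. After 48 h, MTT added for 3 h, formazan solubilized in DMSO and read at 570 nm; IC₅₀ fitted from dose-response.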

Data set [5] can be described thus: Drug uptake in human HN-143 cells assessed as increase in drug retention retention at 3 uM in medium with 10% FBS incubated for 5 hrs followed by 40 hrs chase period by inverted fluorescence microscopic analysis. In kind it is ADME, cell-based. Conditions: hn-143, 5 h. In a few lines:
(§1)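 Five-day co-cultures of HN-143 tumor epithelial cells and HN-166 tumor fibroblasts, both primary head & neck tumor cultures grown on collagen-1 under selective media. PS in 10% FBS medium for 5 h, then 40 h chase without PS. Phase-contrast and fluorescence images taken at 100X with 500 ms exposure; signal normalized to recording time and cell number.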

A short description of data set [6]: Drug uptake in human HN-166 cells assessed as increase in drug retention retention at 3 uM in medium with 10% FBS incubated for 5 hrs followed by 40 hrs chase period by inverted fluorescence microscopic analysis. In kind it is ADME, cell-based. Conditions: hn-166, 5 h. The method, boiled down: as §1
Data set [7] is described as follows: Drug uptake in tumor of SCID mouse xenografted with human UMUC3 cells at 0.47 micromol/kg, iv pretreated with compound followed by light irradiation at a dose of 135 J/cm2 and 75 mW/cm2 measured after 2 to 24 hrs by IVIS analysis. In kind it is ADME, organism-based, Neoplasm. Conditions: in vivo, time 2-24 hrs, dose 0.47 µmol/kg. In a few lines:
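Female SCID mice with UMUC3 flank/shoulder tumors, 3 per group. PS in 1% Tween80/5% dextrose given iv at 0.47, 0.25 or 0.125 μmol/kg. Whole-body fluorescence imaging by IVIS at several times after injection; average radiant efficiency measured in tumor, liver and skin.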
(In general: Xenograft models place foreign cells or tissue in a host animal.)

The nature of data set [8]: Drug uptake in human HNT1 cells at 3.2 uM incubated for 30 mins in DMEM media with 10% FBS followed by […] in compound-free medium by inverted fluorescence microscopic analysis. In kind it is ADME, cell-based. Conditions: hnt1, 0.5 h, in the assay text read “in serum-free medium” for “in DMEM media with 10% FBS”. In a few lines:
(§2)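 Confluent HNT1 cultures (passage 116) given 3.2 μM PS for 30 min in serum-free medium, then 5 h in serum-containing medium with PS, then 15 h chase in serum medium without PS. Fluorescence recorded at 100X with varied camera exposures and quantified digitally; pixel signal normalized to time and cell number.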

The nature of data set [9]: Drug uptake in human HNT1 cells at 3.2 uM incubated for 30 mins in serum free medium followed by […] in compound-free medium by inverted fluorescence microscopic analysis. In kind it is ADME, cell-based. Conditions: hnt1, 0.5 h. The method, boiled down:
as §2

As for `C=Cc1c(C)/c2[nH]/c1=C\C1=NC(=C\C3=C(C)C4C(=O)N(Cc5cccc(C#Cc6cccc(Nc7ncnc8cc(OCCOC)c(OCCOC)cc78)c6)c5)C(=O)/C(=C5N=C(\C=2)[C@@H](C)[C@@H]/5CCC(=O)OC)C4N3)/C(CC)=C1C` (some centres not stated), the Drug uptake result in [1] and in data set [2] was “Not Active” in each case.
For `C=Cc1c(C)c2cc3nc(c(CC(=O)OC)c4[nH]c(cc5nc(cc1[nH]2)C(C)=C5CC)c(C)c4C(=O)NCCNC(=O)COCC(=O)NCCCOCCOCCOCCCNC(=O)Cc1cccc(I)c1)[C@@H](CCC(=O)OC)[C@@H]3C`, the IC50 in data set [3] is 19.2 nM; in data set [4], 26.4 nM. Further, the Drug uptake result in data set [1] and in [2] was “Not Active” in each case.
As to `CCCCCCOC(C)c1c(C)c2cc3nc(c4c5[nH]c(cc6nc(cc1[nH]2)C(C)=C6CC)c(C)c5C(=O)C4)[C@@H](CCC(=O)NCc1cccc(C#Cc2cccc(Nc4ncnc5cc(OCCOC)c(OCCOC)cc45)c2)c1)[C@@H]3C` (some centres not stated), the Drug uptake result in [5], in [1], in data set [2] and in data set [6] was “Active” throughout. Besides, in [4], the concentration for half-maximal inhibition (IC50) turned out to be 43.4 nM.
On to `CCCCCCOC(C)c1c(C)c2cc3nc(c(CC(=O)OC)c4[nH]c(cc5nc(cc1[nH]2)C(C)=C5CC)c(C)c4C(=O)NCCCOCCOCCOCCCNC(=O)Cc1cccc(C#Cc2cccc(Nc4ncnc5cc(OCCOC)c(OCCOC)cc45)c2)c1)[C@@H](CCC(=O)OC)[C@@H]3C` (some centres not stated), for which the Drug uptake entry in data set [5], in data set [1], in [2] and in [6] was “Active” throughout. The IC50 is 21.4 nM in [3] and 7.5 nM in [4].
With `CCCCCCOC(C)c1c(C)c2cc3nc(c(CC(=O)OC)c4[nH]c(cc5nc(cc1[nH]2)C(C)=C5CC)c(C)c4C(=O)NCCCOCCOCCOCCCNC(=O)Cc1cccc(I)c1)[C@@H](CCC(=O)OC)[C@@H]3C` (some centres not stated), the IC50 in [3] amounted to 15.4 nM; in [4], 6.8 nM.
As to `CCC1c2cc3[nH]c4c(c5nc(cc6[nH]c(cc(n2)C1C)c(C(C)OCc1cccc(C#Cc2cccc(Nc7ncnc8cc(OCCOC)c(OCCOC)cc78)c2)c1)c6C)[C@@H](C)[C@@H]5CCC(=O)O)CC(=O)c4c3C` (some centres not stated), the Drug uptake result in data set [1] and in [2] was “Not Active” throughout. Besides, in data set [4], the half-maximal inhibitory concentration (IC50) was found to be 8.9 nM.
Consider `CCC1=C(C)c2cc3[nH]c(c(C)c3CC)c(-c3ccc(C(=O)NCc4ccc(I)cc4)cc3)c3nc(c4c5[nH]c(cc1n2)c(C)c5C(=O)C4)[C@@H](CCC(=O)OC)[C@@H]3C`, for which the results for the IC50 in data set [3] and in data set [4] were 1250 nM and 196 nM, respectively. Further, the Drug uptake entry in data set [1] and in [2] was “Not Active” each time.
For the molecule `CCCCCCOC(C)c1c(C)c2cc3nc(c4c5[nH]c(cc6nc(cc1[nH]2)C(C)=C6CC)c(C)c5C(=O)C4)[C@@H](CCC(=O)NC(CCC(=O)NCc1cccc(C#Cc2cccc(Nc4ncnc5cc(OCCOC)c(OCCOC)cc45)c2)c1)(CCC(=O)NCc1cccc(C#Cc2cccc(Nc4ncnc5cc(OCCOC)c(OCCOC)cc45)c2)c1)CCC(=O)NCc1cccc(C#Cc2cccc(Nc4ncnc5cc(OCCOC)c(OCCOC)cc45)c2)c1)[C@@H]3C` (some centres not stated), the Drug uptake entry in data set [1] and in data set [2] was “Not Active” each time.
Take `CCCCCCOC(C)c1c(C)c2cc3nc(c(CC(=O)OC)c4[nH]c(cc5nc(cc1[nH]2)C(C)=C5CC)c(C)c4C(=O)NCc1cccc(I)c1)[C@@H](CCC(=O)OC)[C@@H]3C` (some centres not stated): the Drug uptake result in data set [1] and in data set [2] was “Not Active” in each case.
In the case of `CCCCCCOC(C)c1c(C)c2cc3nc(c4c5[nH]c(cc6nc(cc1[nH]2)C(C)=C6CC)c(C)c5C(=O)C4)[C@@H](CCC(=O)NCc1cccc(I)c1)[C@@H]3C` (some centres not stated), the values for the IC50 in [3] and in data set [4] were 520 nM and 187 nM, respectively.
Consider `CCC1=C(C)c2cc3[nH]c(cc4nc(c5c6[nH]c(cc1n2)c(C)c6C(=O)C5)[C@@H](CCC(=O)O)[C@@H]4C)c(C)c3C(C)OCc1ccc(C#Cc2cccc(Nc3ncnc4cc(OCCOC)c(OCCOC)cc34)c2)cc1` (some centres not stated), for which the IC50 in data set [3] was determined as 59.6 nM; in data set [4], 34.4 nM. Besides, the Drug uptake result in [1] and in data set [2] was “Active” each time.
Regarding `CCC1c2cc3[nH]c4c(c5nc(cc6[nH]c(cc(n2)C1C)c(C(C)OCc1cccc(C#Cc2cccc(Nc7ncnc8cc(OCCOC)c(OCCOC)cc78)c2)c1)c6C)[C@@H](C)[C@@H]5CCC(=O)OC)CC(=O)c4c3C` (some centres not stated), the Drug uptake result in data set [1] and in data set [2] was “Not Active” in each case. Moreover, the IC50 in [4] was 16.8 nM.
As to `CCC1=C(C)c2cc3[nH]c(c(C)c3CC)c(-c3ccc(C(=O)NCc4ccc(C#Cc5cccc(Nc6ncnc7cc(OCCOC)c(OCCOC)cc67)c5)cc4)cc3)c3nc(c4c5[nH]c(cc1n2)c(C)c5C(=O)C4)[C@@H](CCC(=O)OC)[C@@H]3C`, the IC50 in [3] is over 10000 nM. In addition, the Drug uptake result in [1] and in [2] was “Not Active” throughout.
With `C=Cc1c(C)c2cc3nc(c(CC(=O)NCc4cccc(C#Cc5cccc(Nc6ncnc7cc(OCCOC)c(OCCOC)cc67)c5)c4)c4[nH]c(cc5nc(cc1[nH]2)C(C)=C5CC)c(C)c4C(=O)OC)[C@@H](CCC(=O)OC)[C@@H]3C`, the IC50 in data set [3] came to 166 nM; in data set [4], 45 nM.
For `CCCCCCOC(C)c1c(C)c2cc3nc(c(CC(=O)OC)c4[nH]c(cc5nc(cc1[nH]2)C(C)=C5CC)c(C)c4C(=O)NCc1cccc(C#Cc2cccc(Nc4ncnc5cc(OCCOC)c(OCCOC)cc45)c2)c1)[C@@H](CCC(=O)OC)[C@@H]3C` (some centres not stated), the Drug uptake result in data set [5] is listed as “Active”; in [1], “Not Active”; in data set [2], “Not Active”; in [6], “Active”. In addition, the IC50 in data set [4] was determined as 3.5 nM.
On to `C=Cc1c(C)c2cc3nc(c(CC(=O)OC)c4[nH]c(cc5nc(cc1[nH]2)C(C)=C5CC)c(C)c4C(=O)NCCNC(=O)COCC(=O)NCCCOCCOCCOCCCNC(=O)Cc1cccc(C#Cc2cccc(Nc4ncnc5cc(OCCOC)c(OCCOC)cc45)c2)c1)[C@@H](CCC(=O)OC)[C@@H]3C`, for which the IC50 in [3] came to 88.6 nM; in data set [4], 59.2 nM. The Drug uptake entry in data set [1] and in data set [2] was “Not Active” throughout.
Regarding `C=Cc1c(C)c2cc3nc(c(CC(=O)OC)c4[nH]c(cc5nc(cc1[nH]2)C(C)=C5CC)c(C)c4C(=O)NCc1cccc(I)c1)[C@@H](CCC(=O)OC)[C@@H]3C`, the IC50 came to 13.8 nM in [3] and 28.2 nM in data set [4].
Regarding `C=Cc1c(C)c2cc3nc(c(CC(=O)OC)c4[nH]c(cc5nc(cc1[nH]2)C(C)=C5CC)c(C)c4C(=O)NCc1cccc(C#Cc2cccc(Nc4ncnc5cc(OCCOC)c(OCCOC)cc45)c2)c1)[C@@H](CCC(=O)OC)[C@@H]3C`, the results for the IC50 in [3] and in data set [4] were 33.4 nM and 39.6 nM, respectively.
As for `CCC1=C(C)c2cc3[nH]c(cc4nc(c5c6[nH]c(cc1n2)c(C)c6C(=O)C5)[C@@H](CCC(=O)O)[C@@H]4C)c(C)c3C(C)OCc1cccc(C#Cc2cccc(Nc3ncnc4cc(OCCOC)c(OCCOC)cc34)c2)c1` (some centres not stated), the IC50 in [3] came out at 31.8 nM; in [4], 54.8 nM. In addition, the Drug uptake entry in [7] is listed as “Not Active”; in data set [8], “Active”; in data set [9], “Active”.
